Measured values taken from ChEMBL document CHEMBL4219224, “Structure based drug design and in vitro metabolism study: Discovery of N-(4-methylthiophenyl)-N,2-dimethyl-cyclopenta[d]pyrimidine as a potent microtubule targeting agent” (Bioorg Med Chem, 2018).

How the values were obtained:
RXF 393 = assay: Growth inhibition of human RXF393 cells incubated for 48 hrs by sulforhodamine B assay; assay type: functional; details: RXF 393, 48 h
IGROV-1 = assay: Growth inhibition of human IGROV1 cells incubated for 48 hrs by sulforhodamine B assay; assay type: functional; details: IGROV-1, 48 h
SK-OV-3 [1] = assay: Growth inhibition of human SKOV3 cells incubated for 48 hrs by sulforhodamine B assay; assay type: functional; details: SK-OV-3, 48 h
HCC 2998 = assay: Growth inhibition of human HCC2998 cells incubated for 48 hrs by sulforhodamine B assay; assay type: functional; details: HCC 2998, 48 h
SW-620 = assay: Growth inhibition of human SW620 cells incubated for 48 hrs by sulforhodamine B assay; assay type: functional; details: SW-620, 48 h
SR = assay: Growth inhibition of human SR cells incubated for 48 hrs by sulforhodamine B assay; assay type: functional
[2] = Retention time of the compound in human liver microsomes at 20 uM by LC-MS/MS analysis; assay type: ADME, microsome
Outline: (§1)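 Human liver microsomes (both genders; 1.0 mg/mL) in 100 mM PBS pH 7.4 with 3 mM MgCl2 and 10 mM NADPH, preincubated at 37 °C. Reaction started with compound at 20 μM final (from DMSO stock); propranolol 5 μM as control. Aliquots at 0 and 60 min quenched in ice-cold ACN. Analysed by LC/MS/MS on a C18 column, 5–75% B gradient over 30 min, ESI.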

NCI-H322M = assay: Growth inhibition of human NCI-H322M cells incubated for 48 hrs by sulforhodamine B assay; assay type: functional
HCT-116 = assay: Growth inhibition of human HCT116 cells incubated for 48 hrs by sulforhodamine B assay; assay type: functional; details: HCT-116, 48 h
A549 = assay: Growth inhibition of human A549/ATCC cells incubated for 48 hrs by sulforhodamine B assay; assay type: functional; details: A549, 48 h
786-0 = assay: Growth inhibition of human 786-0 cells incubated for 48 hrs by sulforhodamine B assay; assay type: functional; details: 786-0, 48 h
NCI-H460 = assay: Growth inhibition of human NCI-H460 cells incubated for 48 hrs by sulforhodamine B assay; assay type: functional; details: NCI-H460, 48 h
HeLa = assay: Antiproliferative activity against human HeLa cells expressing wild type beta3 tubulin by SRB assay; assay type: functional, cell-based
[3] = Antiproliferative activity against human SKOV3-MDR1-M6/6 cells by SRB assay; assay type: functional
SK-OV-3 [4] = assay: Antiproliferative activity against human SKOV3 cells by SRB assay; assay type: functional, cell-based
CCRF-CEM = assay: Growth inhibition of human CCRF-CEM cells incubated for 48 hrs by sulforhodamine B assay; assay type: functional
SF-295 = assay: Growth inhibition of human SF295 cells incubated for 48 hrs by sulforhodamine B assay; assay type: functional; details: SF-295, 48 h
MDA-MB-468 = assay: Growth inhibition of human MDA-MB-468 cells incubated for 48 hrs by sulforhodamine B assay; assay type: functional; details: MDA-MB-468, 48 h
UACC-62 = assay: Growth inhibition of human UACC62 cells incubated for 48 hrs by sulforhodamine B assay; assay type: functional; details: UACC-62, 48 h
SNB-19 = assay: Growth inhibition of human SNB19 cells incubated for 48 hrs by sulforhodamine B assay; assay type: functional; details: SNB-19, 48 h
MDA-MB-435 = assay: Growth inhibition of human MDA-MB-435 cells incubated for 48 hrs by sulforhodamine B assay; assay type: functional; details: MDA-MB-435, 48 h
SK-MEL-2 = assay: Growth inhibition of human SK-MEL-2 cells incubated for 48 hrs by sulforhodamine B assay; assay type: functional; details: SK-MEL-2, 48 h
MOLT-4 = assay: Growth inhibition of human MOLT4 cells incubated for 48 hrs by sulforhodamine B assay; assay type: functional; details: MOLT-4, 48 h
BT-549 = assay: Growth inhibition of human BT549 cells incubated for 48 hrs by sulforhodamine B assay; assay type: functional; details: BT-549, 48 h
SK-MEL-5 = assay: Growth inhibition of human SK-MEL-5 cells incubated for 48 hrs by sulforhodamine B assay; assay type: functional; details: SK-MEL-5, 48 h
SN12C = assay: Growth inhibition of human SN12C cells incubated for 48 hrs by sulforhodamine B assay; assay type: functional
EKVX = assay: Growth inhibition of human EKVX cells incubated for 48 hrs by sulforhodamine B assay; assay type: functional
KM12 = assay: Growth inhibition of human KM12 cells incubated for 48 hrs by sulforhodamine B assay; assay type: functional; details: KM12, 48 h
COLO 205 = assay: Growth inhibition of human COLO205 cells incubated for 48 hrs by sulforhodamine B assay; assay type: functional; details: COLO 205, 48 h
OVCAR-3 = assay: Growth inhibition of human OVCAR3 cells incubated for 48 hrs by sulforhodamine B assay; assay type: functional; details: OVCAR-3, 48 h
CAKI-1 = assay: Growth inhibition of human Caki1 cells incubated for 48 hrs by sulforhodamine B assay; assay type: functional; details: CAKI-1, 48 h
[5] = Stability in human liver microsome assessed as parent compound remaining at 20 uM after 60 mins in presence of NADPH by LC-MS/MS analysis; assay type: ADME; details: liver microsomes, read-out: Stability; outline: as §1
LOX IMVI = assay: Growth inhibition of human LOXIMVI cells incubated for 48 hrs by sulforhodamine B assay; assay type: functional
HT-29 = assay: Growth inhibition of human HT-29 cells incubated for 48 hrs by sulforhodamine B assay; assay type: functional; details: HT-29, 48 h
ACHN = assay: Growth inhibition of human ACHN cells incubated for 48 hrs by sulforhodamine B assay; assay type: functional
NCI-H522 = assay: Growth inhibition of human NCI-H522 cells incubated for 48 hrs by sulforhodamine B assay; assay type: functional; details: NCI-H522, 48 h
OVCAR-5 = assay: Growth inhibition of human OVCAR5 cells incubated for 48 hrs by sulforhodamine B assay; assay type: functional; details: OVCAR-5, 48 h
K562 = assay: Growth inhibition of human K562 cells incubated for 48 hrs by sulforhodamine B assay; assay type: functional; details: K562, 48 h
[6] = Inhibition of bovine brain tubulin polymerization assessed as reduction in tubulin assembly pretreated for 15 mins followed by GTP addition by spectrophotometric method; design: species or system Bos taurus
Outline: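 Placed on ice, then 0.4 mM GTP (final) added. Turbidity read at 350 nm after a jump from 0 °C to 30 °C.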

A498 = assay: Growth inhibition of human A498 cells incubated for 48 hrs by sulforhodamine B assay; assay type: functional; details: A498, 48 h
Bos taurus = species on record: Bos taurus; assay: Inhibition of [3H]colchicine binding to bovine brain tubulin at 1 uM measured after 10 mins by scintillation counting method relative to control
Outline: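 Reactions of 0.1 mL held 1.0 μM bovine brain tubulin, 5.0 μM [3H]colchicine, inhibitor at 1.0 or 5.0 μM, colchicine-binding stabilizing components and 5% DMSO, assembled on ice with tubulin added last. Incubated 10 min at 37 °C, stopped with ice water, filtered through DEAE-cellulose filters. Bound radiolabel counted by scintillation.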

Hs-578T = assay: Growth inhibition of human Hs578T cells incubated for 48 hrs by sulforhodamine B assay; assay type: functional
DU-145 = assay: Growth inhibition of human DU145 cells incubated for 48 hrs by sulforhodamine B assay; assay type: functional; details: DU-145, 48 h

**Q.** For `CSc1ccc(N(C)c2nc(C)nc3c2CCC3)cc1`, which GI50 (RXF 393) is on record?
**A.** < 10 nM

**Q.** And the GI50 (IGROV-1)?
**A.** < 10 nM

**Q.** What about the GI50 (SK-OV-3 [1]) of the same compound?
**A.** < 10 nM

**Q.** And the GI50 (HCC 2998)?
**A.** < 10 nM

**Q.** And the GI50 (SW-620)?
**A.** < 10 nM

**Q.** And the GI50 (SR)?
**A.** < 10 nM

**Q.** And the Retention_time [2]?
**A.** 17.4 min

**Q.** What about the GI50 (NCI-H322M) of the same compound?
**A.** > 10000 nM

**Q.** And the GI50 (HCT-116)?
**A.** < 10 nM

**Q.** And the GI50 (A549)?
**A.** < 10 nM

**Q.** What about the GI50 (786-0) of the same compound?
**A.** < 10 nM

**Q.** What about the GI50 (NCI-H460) of the same compound?
**A.** < 10 nM

**Q.** What about the IC50 (HeLa) of the same compound?
**A.** 5.3 nM

**Q.** What about the IC50 [3] of the same compound?
**A.** 9.3 nM

**Q.** And the IC50 (SK-OV-3 [4])?
**A.** 7.2 nM

**Q.** What about the GI50 (CCRF-CEM) of the same compound?
**A.** < 10 nM

**Q.** What about the GI50 (SF-295) of the same compound?
**A.** < 10 nM

**Q.** What about the GI50 (MDA-MB-468) of the same compound?
**A.** < 10 nM

**Q.** What about the GI50 (UACC-62) of the same compound?
**A.** < 10 nM

**Q.** What about the GI50 (SNB-19) of the same compound?
**A.** < 10 nM

**Q.** What about the GI50 (MDA-MB-435) of the same compound?
**A.** < 10 nM

**Q.** And the GI50 (SK-MEL-2)?
**A.** < 10 nM

**Q.** What about the GI50 (MOLT-4) of the same compound?
**A.** < 10 nM

**Q.** And the GI50 (BT-549)?
**A.** < 10 nM

**Q.** And the GI50 (SK-MEL-5)?
**A.** < 10 nM

**Q.** What about the GI50 (SN12C) of the same compound?
**A.** < 10 nM

**Q.** And the GI50 (EKVX)?
**A.** < 10 nM

**Q.** What about the GI50 (KM12) of the same compound?
**A.** < 10 nM

**Q.** What about the GI50 (COLO 205) of the same compound?
**A.** < 10 nM

**Q.** And the GI50 (OVCAR-3)?
**A.** < 10 nM

**Q.** What about the GI50 (CAKI-1) of the same compound?
**A.** < 10 nM

**Q.** And the remaining at 1 h, 20 µM [5]?
**A.** 46.4%

**Q.** And the GI50 (LOX IMVI)?
**A.** < 10 nM

**Q.** What about the GI50 (HT-29) of the same compound?
**A.** < 10 nM

**Q.** And the GI50 (ACHN)?
**A.** < 10 nM

**Q.** And the GI50 (NCI-H522)?
**A.** < 10 nM

**Q.** What about the GI50 (OVCAR-5) of the same compound?
**A.** > 10000 nM

**Q.** What about the GI50 (K562) of the same compound?
**A.** < 10 nM

**Q.** And the IC50 [6]?
**A.** 1300 nM

**Q.** What about the GI50 (A498) of the same compound?
**A.** < 10 nM

**Q.** What about the inhibition (Bos taurus) of the same compound?
**A.** 74%

**Q.** What about the GI50 (Hs-578T) of the same compound?
**A.** < 10 nM

**Q.** What about the GI50 (DU-145) of the same compound?
**A.** < 10 nM
